According to ChEMBL document CHEMBL1140915, “Second-generation highly potent and selective inhibitors of the hepatitis C virus NS3 serine protease” (J Med Chem, 2009):
pKi: −log10 of the molar value.

How the values were obtained:
[1] = AUC in monkey at 1 mg/kg, iv administered with 0.4% hydroxypropyl methylcellulose; type: ADME, organism-based, Macaca mulatta; design: dose 1 mg/kg, route intravenous; conditions: rhesus monkey, in vivo
[2] = AUC in rat at 10 mg/kg, po administered with 20% HPBCD; type: ADME, organism-based; design: dose 10 mg/kg, route oral; conditions: plasma
[3] = AUC in rat at 3 mg/kg, iv administered with 0.4% hydroxypropyl methylcellulose; type: ADME, organism-based; design: dose 3 mg/kg, route intravenous; conditions: in vivo
[4] = Half life in rat at 3 mg/kg, iv administered with 0.4% hydroxypropyl methylcellulose; type: ADME, organism-based; design: dose 3 mg/kg, route intravenous; conditions: in vivo
[5] = Bioavailability in monkey at 3 mg/kg, po administered with 0.4% hydroxypropyl methylcellulose; type: ADME, organism-based, Macaca mulatta; conditions: rhesus monkey, in vivo
[6] = test system: Hepatitis C virus; test: Antiviral activity against HCV assessed as inhibition of virus replication by cell based assay in absence of human serum; type: functional, Hepacivirus hominis
Method in brief: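 Replicon-based cellular assay run without human serum. EC90 is the concentration that inhibits replicon replication by 90%. Compounds were tested as rapidly equilibrating P1 diastereomer mixtures.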

[7] = Selectivity for HCV NS3 protease over human neutrophil elastase
Method in brief: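 Compounds were also assayed against human neutrophil elastase. Selectivity is expressed as the HNE/HCV ratio of the two enzyme potencies.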

[8] = Half life in monkey at 1 mg/kg, iv administered with 0.4% hydroxypropyl methylcellulose; type: ADME, organism-based, Macaca mulatta; design: dose 1 mg/kg, route intravenous; conditions: rhesus monkey, in vivo
[9] = Inhibition of HCV NS3 protease in absence of human serum; design: species or system Hepacivirus hominis
Method in brief: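 Continuous enzymatic assay using NS4A-tethered single-chain HCV NS3 serine protease, without human serum. Ki* is the equilibrium constant, which includes the reversible covalent ketone–serine bond. Compounds were tested as P1 diastereomer mixtures (2:1 to 1:2) that equilibrate rapidly under assay conditions.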

[10] = Bioavailability in dog at 3 mg/kg, po administered with 0.4% hydroxypropyl methylcellulose; type: ADME, organism-based, Canis lupus familiaris; conditions: in vivo
[11] = AUC in monkey at 3 mg/kg, po administered with 0.4% hydroxypropyl methylcellulose; type: ADME, organism-based, Macaca mulatta; design: dose 3 mg/kg, route oral; conditions: rhesus monkey, in vivo
[12] = Half life in dog at 2 mg/kg, iv administered with 0.4% hydroxypropyl methylcellulose; type: ADME, organism-based, Canis lupus familiaris; design: dose 2 mg/kg, route intravenous; conditions: in vivo
[13] = AUC in dog at 3 mg/kg, po administered with 0.4% hydroxypropyl methylcellulose; type: ADME, organism-based, Canis lupus familiaris; design: dose 3 mg/kg, route oral; conditions: in vivo
[14] = AUC in dog at 2 mg/kg, iv administered with 0.4% hydroxypropyl methylcellulose; type: ADME, organism-based, Canis lupus familiaris; design: dose 2 mg/kg, route intravenous; conditions: in vivo
[15] = AUC in rat at 10 mg/kg, po administered with 0.4% hydroxypropyl methyl cellulose; type: ADME, organism-based; design: dose 10 mg/kg, route oral; conditions: in vivo
[16] = Bioavailability in rat at 10 mg/kg, po administered with 0.4% hydroxypropyl methylcellulose; type: ADME, organism-based; conditions: in vivo
[17] = Drug level in rat liver after 6 hrs; type: ADME, tissue-based; conditions: read-out: Drug uptake
Method in brief: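 In rat, compound level in liver was measured 6 h after dosing in 0.4% MC and reported as ng/g tissue.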

C=CCNC(=O)C(=O)C(CC1CC1)NC(=O)[C@@H]1[C@@H]2[C@H](CN1C(=O)[C@@H](NC(=O)NC(CN1C(=O)CC(C)(C)CC1=O)C(C)(C)C)C(C)(C)C)C2(C)C (single isomer, unassigned)
AUC [1]: 0.7 µM·h
AUC [2]: 1.2 µM·h
AUC [3]: 1.6 µM·h
half-life [4]: 7.4 h
bioavailability [5]: 4%
EC90 [6]: 30 nM
Ratio [7]: 7100
half-life [8]: 2.3 h
pKi [9]: 8.40
bioavailability [10]: 35%
AUC [11]: 0.1 µM·h
half-life [12]: 2.7 h
AUC [13]: 1.2 µM·h
AUC [14]: 2.2 µM·h
AUC [15]: 0.9 µM·h
bioavailability [16]: 22%
concentration at 6 h [17]: 1800 ng/g
